{
  "source": "ChEMBL document CHEMBL1148040",
  "about": "“New lignans from Anogeissus acuminata with HIV-1 reverse transcriptase inhibitory activity” (J Nat Prod, 1994)",
  "key": {"[1]": {"target": "T1, Human immunodeficiency virus type 1 reverse transcriptase (Human immunodeficiency virus 1, UniProt Q72547)", "assay": "Inhibition of HIV1 reverse transcriptase", "in_short": "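HIV-1 RT inhibition was measured by a previously published method. Each value is the mean of three experiments, each run in duplicate. Test levels reached 250 µg/ml in the assay mixture.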"}, "[2]": {"tested_on": "Lu1", "assay": "Cytotoxicity against human Lu1 cells", "assay_type": "functional", "details": "read-out: ED50 (the source's name); call rule not given here"}, "[3]": {"target": "Human immunodeficiency virus type 1 reverse transcriptase (Human immunodeficiency virus 1) (UniProt Q72547)", "assay": "Inhibition of HIV1 reverse transcriptase at 250 ug/ml", "in_short": "(§1)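 HIV-1 reverse transcriptase inhibition, run by an assay procedure the authors described earlier. Each test concentration was run in duplicate in three separate experiments, and the reported value is the average of the three experiments.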"}, "[4]": {"assay": "Cytotoxicity against human KBV1 cells in presence of vinblastine", "assay_type": "functional", "details": "KB-V1, read-out: ED50 (the source's name)"}, "[5]": {"tested_on": "LNCaP", "assay": "Cytotoxicity against human LNCAP cells", "assay_type": "functional", "details": "read-out: ED50 (the source's name)"}, "[6]": {"target": "Human immunodeficiency virus type 1 reverse transcriptase (Human immunodeficiency virus 1) (UniProt Q72547)", "assay": "Inhibition of HIV1 reverse transcriptase at 200 ug/ml", "in_short": "as §1"}, "[7]": {"target": "Human immunodeficiency virus type 1 reverse transcriptase (Human immunodeficiency virus 1) (UniProt Q72547)", "assay": "Inhibition of HIV1 reverse transcriptase at 40 ug/ml", "in_short": "as §1"}, "[8]": {"tested_on": "HT-1080", "assay": "Cytotoxicity against human HT1080 cells", "assay_type": "functional", "details": "read-out: ED50 (the source's name)"}, "[9]": {"assay": "Inhibition of HIV2 reverse transcriptase", "parameters": "species or system Human immunodeficiency virus 2"}, "[10]": {"tested_on": "KB", "assay": "Cytotoxicity against human KB cells", "assay_type": "functional", "details": "read-out: ED50 (the source's name)"}, "[11]": {"target": "T1, Human immunodeficiency virus type 1 reverse transcriptase", "assay": "Inhibition of drug-resistant HIV1 reverse transcriptase"}, "[12]": {"target": "Human immunodeficiency virus type 1 reverse transcriptase (Human immunodeficiency virus 1) (UniProt Q72547)", "assay": "Inhibition of HIV1 reverse transcriptase at 60 ug/ml", "in_short": "as §1"}, "[13]": {"assay": "Cytotoxicity against human U373 cells", "assay_type": "functional, U-373MG ATCC", "details": "U373 MG, read-out: ED50 (the source's name)"}, "[14]": {"target": "Human immunodeficiency virus type 1 reverse transcriptase (Human immunodeficiency virus 1) (UniProt Q72547)", "assay": "Inhibition of HIV1 reverse transcriptase at 150 ug/ml", "in_short": "as §1"}, "[15]": {"assay": "Cytotoxicity against human BC1 cells", "assay_type": "functional", "details": "read-out: ED50 (the source's name)"}, "[16]": {"target": "Human immunodeficiency virus type 1 reverse transcriptase (Human immunodeficiency virus 1) (UniProt Q72547)", "assay": "Inhibition of HIV1 reverse transcriptase at 80 ug/ml", "in_short": "as §1"}, "[17]": {"tested_on": "A-431", "assay": "Cytotoxicity against human A431 cells", "assay_type": "functional", "details": "read-out: ED50 (the source's name)"}, "[18]": {"target": "Human immunodeficiency virus type 1 reverse transcriptase (Human immunodeficiency virus 1) (UniProt Q72547)", "assay": "Inhibition of HIV1 reverse transcriptase at 100 ug/ml", "in_short": "as §1"}, "[19]": {"target": "Human immunodeficiency virus type 1 reverse transcriptase (Human immunodeficiency virus 1) (UniProt Q72547)", "assay": "Inhibition of HIV1 reverse transcriptase at 20 ug/ml", "in_short": "as §1"}, "[20]": {"tested_on": "P388", "assay": "Cytotoxicity against mouse P388 cells", "assay_type": "functional", "details": "read-out: ED50 (the source's name)"}, "[21]": {"assay": "Cytotoxicity against human KBV1 cells in absence of vinblastine", "assay_type": "functional", "details": "KB-V1, read-out: ED50 (the source's name)"}, "[22]": {"tested_on": "ZR-75-1", "assay": "Cytotoxicity against human ZR-75-1 cells", "assay_type": "functional", "details": "read-out: ED50 (the source's name)"}, "[23]": {"tested_on": "SK-MEL-2", "assay": "Cytotoxicity against human SK-MEL-2 cells", "assay_type": "functional", "details": "read-out: ED50 (the source's name)"}, "[24]": {"assay": "Cytotoxicity against human Col1 cells", "assay_type": "functional", "details": "read-out: ED50 (the source's name)"}},
  "note": "pIC50: −log10 of the molar value.",
  "data": [
    {"smiles": "COc1cc(C[C@@H](CO)[C@H](CO)Cc2ccc(O)c(OC)c2)ccc1O", "note": "[(+)-SECOISOLARICIRESINOL]", "values": [
      {"measurement": "IC50", "setting": "[1]", "value": "Not Active"}
    ]},
    {"smiles": "C=C(Cc1ccc2c(c1)OCO2)C(=C)Cc1ccc(O)cc1O", "note": "[ANOLIGNAN A]", "values": [
      {"measurement": "EC50", "setting": "[2]", "value": 15.8, "unit": "mg/L"},
      {"measurement": "inhibition", "setting": "[3]", "value": 97.4, "unit": "%"},
      {"measurement": "EC50", "setting": "[4]", "value": "> 20", "unit": "mg/L"},
      {"measurement": "EC50", "setting": "[5]", "value": 10.8, "unit": "mg/L"},
      {"measurement": "inhibition", "setting": "[6]", "value": 92.8, "unit": "%"},
      {"measurement": "inhibition", "setting": "[7]", "value": 33.8, "unit": "%"},
      {"measurement": "EC50", "setting": "[8]", "value": 13.1, "unit": "mg/L"},
      {"measurement": "IC50", "setting": "[9]", "value": 156.9, "unit": "mg/L"},
      {"measurement": "EC50", "setting": "[10]", "value": "> 20", "unit": "mg/L"},
      {"measurement": "pIC50", "setting": "[11]", "value": 3.47},
      {"measurement": "inhibition", "setting": "[12]", "value": 51.5, "unit": "%"},
      {"measurement": "EC50", "setting": "[13]", "value": 13.5, "unit": "mg/L"},
      {"measurement": "inhibition", "setting": "[14]", "value": 80.8, "unit": "%"},
      {"measurement": "EC50", "setting": "[15]", "value": 4.3, "unit": "mg/L"},
      {"measurement": "inhibition", "setting": "[16]", "value": 68.3, "unit": "%"},
      {"measurement": "EC50", "setting": "[17]", "value": "> 20", "unit": "mg/L"},
      {"measurement": "inhibition", "setting": "[18]", "value": 73.9, "unit": "%"},
      {"measurement": "IC50", "setting": "[1]; read-out: IC50 (converted)", "value": 195, "unit": "µM"},
      {"measurement": "inhibition", "setting": "[19]", "value": 4.1, "unit": "%"},
      {"measurement": "EC50", "setting": "[20]", "value": "> 20", "unit": "mg/L"},
      {"measurement": "EC50", "setting": "[21]", "value": "> 20", "unit": "mg/L"},
      {"measurement": "EC50", "setting": "[22]", "value": 6.1, "unit": "mg/L"},
      {"measurement": "EC50", "setting": "[23]", "value": 7.6, "unit": "mg/L"},
      {"measurement": "EC50", "setting": "[24]", "value": 16.8, "unit": "mg/L"}
    ]},
    {"smiles": "C=C(Cc1ccc(O)cc1)C(=C)Cc1ccc(O)cc1", "note": "[ANOLIGNAN B]", "values": [
      {"measurement": "EC50", "setting": "[2]", "value": 11.1, "unit": "mg/L"},
      {"measurement": "EC50", "setting": "[4]", "value": "> 20", "unit": "mg/L"},
      {"measurement": "EC50", "setting": "[5]", "value": 8.7, "unit": "mg/L"},
      {"measurement": "inhibition", "setting": "[6]", "value": 32.9, "unit": "%"},
      {"measurement": "inhibition", "setting": "[7]", "value": 17.7, "unit": "%"},
      {"measurement": "EC50", "setting": "[8]", "value": 4.7, "unit": "mg/L"},
      {"measurement": "EC50", "setting": "[10]", "value": "> 20", "unit": "mg/L"},
      {"measurement": "inhibition", "setting": "[12]", "value": 25.5, "unit": "%"},
      {"measurement": "EC50", "setting": "[13]", "value": 5.7, "unit": "mg/L"},
      {"measurement": "inhibition", "setting": "[14]", "value": 31.2, "unit": "%"},
      {"measurement": "EC50", "setting": "[15]", "value": 5.1, "unit": "mg/L"},
      {"measurement": "inhibition", "setting": "[16]", "value": 20.9, "unit": "%"},
      {"measurement": "EC50", "setting": "[17]", "value": "> 20", "unit": "mg/L"},
      {"measurement": "inhibition", "setting": "[18]", "value": 27.4, "unit": "%"},
      {"measurement": "IC50", "setting": "[1]; read-out: IC50 (converted)", "value": 4020, "unit": "µM"},
      {"measurement": "inhibition", "setting": "[19]", "value": 10, "unit": "%"},
      {"measurement": "EC50", "setting": "[20]", "value": 1, "unit": "mg/L"},
      {"measurement": "EC50", "setting": "[21]", "value": "> 20", "unit": "mg/L"},
      {"measurement": "EC50", "setting": "[22]", "value": "> 20", "unit": "mg/L"},
      {"measurement": "EC50", "setting": "[23]", "value": 19, "unit": "mg/L"},
      {"measurement": "EC50", "setting": "[24]", "value": 18, "unit": "mg/L"}
    ]},
    {"smiles": "C[C@@H]1[C@H](C)[C@H](c2ccc(O)cc2)O[C@@H]1c1ccc(O)cc1", "note": "[ANOLIGNAN C]", "values": [
      {"measurement": "EC50", "setting": "[2]", "value": 15.8, "unit": "mg/L"},
      {"measurement": "EC50", "setting": "[4]", "value": "> 20", "unit": "mg/L"},
      {"measurement": "EC50", "setting": "[5]", "value": 10.8, "unit": "mg/L"},
      {"measurement": "EC50", "setting": "[8]", "value": 13.1, "unit": "mg/L"},
      {"measurement": "EC50", "setting": "[10]", "value": "> 20", "unit": "mg/L"},
      {"measurement": "EC50", "setting": "[13]", "value": 18.5, "unit": "mg/L"},
      {"measurement": "EC50", "setting": "[15]", "value": "> 20", "unit": "mg/L"},
      {"measurement": "EC50", "setting": "[17]", "value": "> 20", "unit": "mg/L"},
      {"measurement": "IC50", "setting": "[1]", "value": "Not Active"},
      {"measurement": "EC50", "setting": "[20]", "value": "> 20", "unit": "mg/L"},
      {"measurement": "EC50", "setting": "[21]", "value": "> 20", "unit": "mg/L"},
      {"measurement": "EC50", "setting": "[22]", "value": 6.1, "unit": "mg/L"},
      {"measurement": "EC50", "setting": "[23]", "value": 7.6, "unit": "mg/L"},
      {"measurement": "EC50", "setting": "[24]", "value": 16.8, "unit": "mg/L"}
    ]}
  ]
}
